Results reported in ChEMBL document CHEMBL3621164, “Discovery of Triazole CYP11B2 Inhibitors with in Vivo Activity in Rhesus Monkeys” (ACS Med Chem Lett, 2015).

molecular target: T1, Cytochrome P450 11B1, mitochondrial (Homo sapiens, UniProt P15538); assay: Inhibition of human CYP11B1 expressed in V79 cells assessed as cortisol level after 3 hrs by HTRF assay in presence of 250 nM 11-deoxycortisol; format: cell-based; details: not given
T1 sequence (P15538 whole entry): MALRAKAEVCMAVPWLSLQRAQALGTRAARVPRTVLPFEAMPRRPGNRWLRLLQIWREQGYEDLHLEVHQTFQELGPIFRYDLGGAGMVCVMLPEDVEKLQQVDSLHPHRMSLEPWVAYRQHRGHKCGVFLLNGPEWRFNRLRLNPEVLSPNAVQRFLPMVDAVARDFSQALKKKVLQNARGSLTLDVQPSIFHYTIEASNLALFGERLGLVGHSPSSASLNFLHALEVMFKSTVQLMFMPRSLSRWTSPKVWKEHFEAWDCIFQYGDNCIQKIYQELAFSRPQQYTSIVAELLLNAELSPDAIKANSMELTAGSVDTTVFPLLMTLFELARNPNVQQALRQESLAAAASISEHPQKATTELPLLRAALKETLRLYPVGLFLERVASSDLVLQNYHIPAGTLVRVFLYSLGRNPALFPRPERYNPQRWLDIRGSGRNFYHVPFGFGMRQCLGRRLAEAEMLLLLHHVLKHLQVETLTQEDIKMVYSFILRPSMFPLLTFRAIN

SMILES	IC50 [nM]
Cc1nnc2n1-c1ccc(-c3cccnc3)cc1CC2	> 10000
Cc1nnc2n1-c1ccc(-c3cncc(C(F)(F)F)c3)cc1CC2	> 10000
Cc1nnc2n1-c1ccc(-c3cncc(F)c3)cc1CC2	> 10000
Cc1nnc2n1-c1ccc(-c3cncc([C@@](C)(O)C(F)(F)F)c3)cc1CC2	> 8330
Cc1nnc2n1-c1ccc(-c3cncc(C(=O)N(C)C)c3)cc1CC2	> 8330

Next, values leading:

IC50 [nM]	SMILES
317	COC(=O)C(C)(C)c1cncc(-c2ccc3c(c2)CCc2nnc(C)n2-3)c1
1470	CC(C)(O)c1cncc(-c2ccc3c(c2)CCc2nnc(C(F)(F)F)n2-3)c1
> 8330	c1cncc(-c2ccc3c(c2)CCc2nnc(C4CCCCC4)n2-3)c1
887	C[C@](O)(c1cncc(-c2ccc3c(c2)CCc2nnc(C(F)(F)F)n2-3)c1)C(F)(F)F
1500	Cc1nnc2n1-c1ccc(-c3cncc(S(=O)(=O)c4ccccc4)c3)cc1CC2
1360	c1ccc(-c2nnc3n2-c2ccc(-c4cccnc4)cc2CC3)cc1

system: not listed separately; assay: Intrinsic clearance in Sprague-Dawley rat liver microsomes by LC/MS method; format: ADME; details: read-out: CLH

CLint scaled [mL/min/kg]	SMILES
55	Cc1nnc2n1-c1ccc(-c3cccnc3)cc1CC2
< 20	CC(C)(O)c1cncc(-c2ccc3c(c2)CCc2nnc(C(F)(F)F)n2-3)c1

molecular target: T2, Aromatase (Homo sapiens, UniProt P11511); assay: Inhibition of human CYP19; details: not given
T2 sequence (P11511 whole entry): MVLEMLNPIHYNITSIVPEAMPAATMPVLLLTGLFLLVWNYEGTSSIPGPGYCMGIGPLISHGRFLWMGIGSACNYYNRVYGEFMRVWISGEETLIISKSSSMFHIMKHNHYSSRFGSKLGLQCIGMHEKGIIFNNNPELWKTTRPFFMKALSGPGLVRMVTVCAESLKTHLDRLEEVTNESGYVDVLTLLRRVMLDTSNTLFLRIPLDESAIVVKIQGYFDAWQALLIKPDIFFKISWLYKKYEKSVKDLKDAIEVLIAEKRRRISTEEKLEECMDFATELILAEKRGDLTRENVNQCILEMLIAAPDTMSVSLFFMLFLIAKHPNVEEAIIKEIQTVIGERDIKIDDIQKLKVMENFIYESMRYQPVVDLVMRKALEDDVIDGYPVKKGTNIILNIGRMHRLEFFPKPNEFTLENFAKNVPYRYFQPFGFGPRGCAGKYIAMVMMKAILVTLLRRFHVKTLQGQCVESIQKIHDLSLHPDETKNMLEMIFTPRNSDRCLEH

IC50 [nM]	SMILES
21	c1ccc(-c2nnc3n2-c2ccc(-c4cccnc4)cc2CC3)cc1

molecular target: T3, Steroid 17-alpha-hydroxylase/17,20 lyase (Homo sapiens, UniProt P05093); assay: Inhibition of human CYP17 expressed in COS7 cells assessed as DHEA level after 3 hrs by EIA assay in presence of 360 nM 17-hydroxypregnenolone; format: cell-based, COS-7; details: not given
T3 sequence (P05093 whole entry): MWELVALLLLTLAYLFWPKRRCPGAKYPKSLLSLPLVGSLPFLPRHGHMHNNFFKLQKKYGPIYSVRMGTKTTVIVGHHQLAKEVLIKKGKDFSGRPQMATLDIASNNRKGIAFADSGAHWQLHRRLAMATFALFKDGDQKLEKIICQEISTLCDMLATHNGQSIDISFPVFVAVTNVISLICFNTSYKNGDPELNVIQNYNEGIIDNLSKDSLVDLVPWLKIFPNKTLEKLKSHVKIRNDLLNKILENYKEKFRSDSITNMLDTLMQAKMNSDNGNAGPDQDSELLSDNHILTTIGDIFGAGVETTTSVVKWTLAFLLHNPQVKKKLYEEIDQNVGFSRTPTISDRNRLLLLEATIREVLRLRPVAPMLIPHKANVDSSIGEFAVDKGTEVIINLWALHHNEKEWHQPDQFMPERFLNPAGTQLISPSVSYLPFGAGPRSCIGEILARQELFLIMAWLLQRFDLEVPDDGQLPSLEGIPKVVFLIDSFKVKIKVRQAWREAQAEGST

IC50 [nM]	SMILES
84	c1ccc(-c2nnc3n2-c2ccc(-c4cccnc4)cc2CC3)cc1

system: not listed separately; assay: Half life in Sprague-Dawley rat at 2 mg/kg, po administered through gavage by LC/MS/MS method; format: ADME, organism-based; details: in vivo

half-life [h]	SMILES
0.2	Cc1nnc2n1-c1ccc(-c3cccnc3)cc1CC2
2.9	CC(C)(O)c1cncc(-c2ccc3c(c2)CCc2nnc(C(F)(F)F)n2-3)c1

system: not listed separately; assay: Oral bioavailability in Sprague-Dawley rat at 2 mg/kg administered through gavage; format: ADME, organism-based; details: in vivo

bioavailability [%]	SMILES
6	Cc1nnc2n1-c1ccc(-c3cccnc3)cc1CC2
83	CC(C)(O)c1cncc(-c2ccc3c(c2)CCc2nnc(C(F)(F)F)n2-3)c1

system: not listed separately; assay: Lipophilicity, log D of the compound by HPLC; format: physicochemical; details: not given
Method in brief: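 Lipophilicity determined experimentally by HPLC.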

logD	SMILES
1.5	CC(C)(O)c1cncc(-c2ccc3c(c2)CCc2nnc(C(F)(F)F)n2-3)c1
1.2	Cc1nnc2n1-c1ccc(-c3cncc([C@@](C)(O)C(F)(F)F)c3)cc1CC2
2.2	C[C@](O)(c1cncc(-c2ccc3c(c2)CCc2nnc(C(F)(F)F)n2-3)c1)C(F)(F)F

system: not listed separately; assay: Plasma protein binding in Sprague-Dawley rat; format: ADME, cell-free; details: not given

fraction unbound	SMILES
0.997	CC(C)(O)c1cncc(-c2ccc3c(c2)CCc2nnc(C(F)(F)F)n2-3)c1

molecular target: T4, Cytochrome P450 11B2, mitochondrial (Homo sapiens, UniProt P19099); assay: Inhibition of human CYP11B2 expressed in V79 cells assessed as aldosterone level after 3 hrs by HTRF assay in presence of 125 nM 11-deoxycorticosterone; format: cell-based; details: not given
T4 sequence (P19099 whole entry): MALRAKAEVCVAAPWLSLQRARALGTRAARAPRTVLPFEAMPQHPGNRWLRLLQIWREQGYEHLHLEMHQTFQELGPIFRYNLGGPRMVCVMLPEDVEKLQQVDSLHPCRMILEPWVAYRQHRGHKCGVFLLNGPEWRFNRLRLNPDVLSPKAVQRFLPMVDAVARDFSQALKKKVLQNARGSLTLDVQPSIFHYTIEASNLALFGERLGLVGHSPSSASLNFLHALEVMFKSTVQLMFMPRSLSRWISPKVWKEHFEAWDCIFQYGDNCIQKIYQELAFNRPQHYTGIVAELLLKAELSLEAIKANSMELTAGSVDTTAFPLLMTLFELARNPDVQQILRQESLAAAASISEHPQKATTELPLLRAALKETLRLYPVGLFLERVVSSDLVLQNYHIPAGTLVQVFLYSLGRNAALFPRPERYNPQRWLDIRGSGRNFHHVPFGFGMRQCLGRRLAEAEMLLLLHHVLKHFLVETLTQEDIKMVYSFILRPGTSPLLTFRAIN

SMILES	IC50 [nM]
Cc1nnc2n1-c1ccc(-c3cccnc3)cc1CC2	423
Cc1nnc2n1-c1ccc(-c3cncc(C(F)(F)F)c3)cc1CC2	486
Cc1nnc2n1-c1ccc(-c3cncc(F)c3)cc1CC2	558
Cc1nnc2n1-c1ccc(-c3cncc([C@@](C)(O)C(F)(F)F)c3)cc1CC2	109
Cc1nnc2n1-c1ccc(-c3cncc(C(=O)N(C)C)c3)cc1CC2	> 8330

Second part, the molecule after the results:

IC50 [nM]	SMILES
19	COC(=O)C(C)(C)c1cncc(-c2ccc3c(c2)CCc2nnc(C)n2-3)c1
526	CC(C)(O)c1cncc(-c2ccc3c(c2)CCc2nnc(C(F)(F)F)n2-3)c1
2400	c1cncc(-c2ccc3c(c2)CCc2nnc(C4CCCCC4)n2-3)c1
461	C[C@](O)(c1cncc(-c2ccc3c(c2)CCc2nnc(C(F)(F)F)n2-3)c1)C(F)(F)F
40	Cc1nnc2n1-c1ccc(-c3cncc(S(=O)(=O)c4ccccc4)c3)cc1CC2
103	c1ccc(-c2nnc3n2-c2ccc(-c4cccnc4)cc2CC3)cc1

system: not listed separately; assay: Plasma clearance in Sprague-Dawley rat at 2 mg/kg, po administered through gavage by LC/MS/MS method; format: ADME, organism-based; details: not given

CL/F [mL/min/kg]	SMILES
38	Cc1nnc2n1-c1ccc(-c3cccnc3)cc1CC2
10	CC(C)(O)c1cncc(-c2ccc3c(c2)CCc2nnc(C(F)(F)F)n2-3)c1

organism: Homo sapiens; assay: Selectivity index, ratio IC50 for human CYP11B1 to IC50 for human CYP11B2; details: not given
Method in brief: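 Ratio of human CYP11B1 IC50 to human CYP11B2 IC50; each IC50 calculated from n ≥ 2 determinations.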

Ratio IC50	SMILES
> 24	Cc1nnc2n1-c1ccc(-c3cccnc3)cc1CC2
3	CC(C)(O)c1cncc(-c2ccc3c(c2)CCc2nnc(C(F)(F)F)n2-3)c1
> 3	c1cncc(-c2ccc3c(c2)CCc2nnc(C4CCCCC4)n2-3)c1
2	C[C@](O)(c1cncc(-c2ccc3c(c2)CCc2nnc(C(F)(F)F)n2-3)c1)C(F)(F)F
13	c1ccc(-c2nnc3n2-c2ccc(-c4cccnc4)cc2CC3)cc1

molecular target: Cytochrome P450 3A4 (Homo sapiens, UniProt P08684); assay: Inhibition of human CYP3A4; format: ADME; details: not given
Sequence (P08684 whole entry): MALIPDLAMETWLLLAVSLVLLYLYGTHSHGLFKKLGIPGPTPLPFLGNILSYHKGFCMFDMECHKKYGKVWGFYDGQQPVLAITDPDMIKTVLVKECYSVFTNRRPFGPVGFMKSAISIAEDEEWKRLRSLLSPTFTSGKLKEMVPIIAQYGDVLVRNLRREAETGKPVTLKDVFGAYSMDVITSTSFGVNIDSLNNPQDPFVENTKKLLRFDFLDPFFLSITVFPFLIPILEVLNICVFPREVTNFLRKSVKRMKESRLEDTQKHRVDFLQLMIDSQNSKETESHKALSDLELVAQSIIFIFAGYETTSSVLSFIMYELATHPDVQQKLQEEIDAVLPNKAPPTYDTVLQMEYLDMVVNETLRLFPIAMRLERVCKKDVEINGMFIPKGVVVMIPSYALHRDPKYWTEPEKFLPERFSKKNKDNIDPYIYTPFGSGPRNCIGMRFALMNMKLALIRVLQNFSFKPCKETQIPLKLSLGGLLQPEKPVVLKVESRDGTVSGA

IC50 [nM]	SMILES
36500	c1ccc(-c2nnc3n2-c2ccc(-c4cccnc4)cc2CC3)cc1

system: Rattus norvegicus; assay: Dose normalized AUC in Sprague-Dawley rat at 2 mg/kg, po administered through gavage; format: ADME, organism-based; details: in vivo

AUC/dose [µM·kg·h/mg]	SMILES
0.1	Cc1nnc2n1-c1ccc(-c3cccnc3)cc1CC2
3.87	CC(C)(O)c1cncc(-c2ccc3c(c2)CCc2nnc(C(F)(F)F)n2-3)c1
